Experimental data of several laboratories.

| Compound | species | sample | route | dose | endpoint | result |
| --- | --- | --- | --- | --- | --- | --- |
| N#Cc1ccc(Nc2nc(N)cc(Oc3c(F)cc(-c4ccc(C#N)cc4)cc3F)n2)cc1 | Sprague-Dawley rat | plasma | intravenous | 1 mg/kg | clearance | 54.6 mL/min/kg |
| Oc1cc(O)cc(-c2cc3ccc(O)cc3o2)c1 | male rat | plasma | intravenous | 5 mg/kg | clearance | 89.5 mL/min/kg |
| O=C(Nc1cc(F)c(F)c(F)c1)c1ccc(F)c(S(=O)(=O)NCc2cccc(B(O)O)c2)c1 | male Sprague-Dawley rat | plasma | intravenous | 2 mg/kg | clearance | 137 mL/min/kg |
| Oc1c(Br)cc(Cl)c2cccnc12 | Sprague-Dawley rat | plasma | subcutaneous | 10 mg/kg | CL/F | 31.7 mL/min/kg |
| CC[C@H](C)[C@H](NC(=O)[C@H](Cc1ccccc1)NC(=O)[C@H](CCC(=O)O)NC(=O)[C@H](CCCNC(=N)N)NC(=O)[C@H](C)NC(=O)[C@H](C)NC(=O)[C@H](CCC(N)=O)NC(=O)[C@H](CCC(=O)O)NC(=O)[C@H](CCC(=O)O)NC(=O)[C@H](CC(C)C)NC(=O)[C@H](Cc1ccc(O)cc1)NC(=O)[C@H](CO)NC(=O)[C@H](CO)NC(=O)[C@@H](NC(=O)[C@H](CC(=O)O)NC(=O)[C@H](CO)NC(=O)[C@@H](NC(=O)[C@H](Cc1ccccc1)NC(=O)[C@@H](NC(=O)CNC(=O)[C@H](CCC(=O)O)NC(=O)[C@H](C)NC(=O)CCc1c[nH]cn1)[C@@H](C)O)[C@@H](C)O)C(C)C)C(=O)N[C@@H](C)C(=O)N[C@@H](Cc1c[nH]c2ccccc12)C(=O)N[C@@H](CC(C)C)C(=O)N[C@H](C(=O)N[C@@H](CCCNC(=N)N)C(=O)NCC(=O)N[C@@H](CCCNC(=N)N)C(=O)N[C@@H](CCCCNC(=O)COCCOCCNC(=O)COCCOCCNC(=O)CC[C@H](NC(=O)CCCCCCCCCCCCCCCCC(=O)O)C(=O)O)C(=O)O)C(C)C | rat | plasma | subcutaneous | 20 nmol/kg | CL/F | 0.145 mL/min/kg |
| Oc1c(-n2ccnn2)cnn1-c1cc(N2CCOCC2)ncn1 | male rat | blood | intravenous | 5 mg/kg | clearance | 18.3 mL/min/kg |
| O=C(c1cc(Cc2n[nH]c(=O)c3ccccc23)ccc1F)N1CCN(C(=O)C2CC2)CC1 | female Sprague-Dawley rat | plasma | intravenous | – | clearance | 2.22 mL/min |
| COc1ccc2c(=O)n(C)c(-c3ccccc3)nc2c1 | male Sprague-Dawley rat | plasma | intravenous | 2 mg/kg | clearance | 39 mL/min/kg |
| COCCOC(=O)C1=C(C)NC(C)=C(C(=O)OC(C)C)C1c1cccc([N+](=O)[O-])c1 (stereo not drawn) | male Sprague-Dawley rat | plasma | intravenous | 3 mg/kg | clearance | 0.025 mL/min/kg |
| CCOC(=O)[C@@]12C[C@@H]1[C@@H](n1ccc3c(NC)nc(C#Cc4ccc(Cl)s4)nc31)[C@H](O)[C@@H]2O | male Sprague-Dawley rat | plasma | intravenous | 0.5 mg/kg | clearance | 302 mL/min/kg |
| COc1ccc2c(Cc3ccccc3F)c3[n+](cc2c1OC)CCc1cc2c(cc1-3)OCO2.[Br-] | rat | plasma | intravenous | 5 mg/kg | clearance | 672 mL/min/kg |
| CCCC[C@@H]1NC(=O)[C@H](Cc2ccc(O)cc2)NC(=O)[C@@H]2CCCN2C(=O)[C@H](CC(=O)O)NC(=O)[C@H](C)NC(=O)[C@H](Cc2ccccc2)NC(=O)[C@@H]2CSCCC(=O)N3CN(CN(C3)C(=O)CCSC[C@@H](C(=O)N[C@@H](C)C(N)=O)NC1=O)C(=O)CCSC[C@H](NC(C)=O)C(=O)N[C@@H](CC(C)(C)C)C(=O)N1CCC[C@H]1C(=O)N[C@@H](CCC(=O)O)C(=O)N[C@H](CCCCNC(=O)CCc1cn(CCOCCOCCOCCOCCOCCOCCOCCOCCOCCOCCNC(=O)CCOCCN(CCOCCC(=O)NCCOCCOCCOCCOCCOCCOCCOCCOCCOCCOCCn3cc(CCC(=O)NCCCC[C@H]4NC(=O)[C@H](CCC(=O)O)NC(=O)[C@@H]5CCCN5C(=O)[C@H](CC(C)(C)C)NC(=O)[C@@H](NC(C)=O)CSCCC(=O)N5CN6CN(C5)C(=O)CCSC[C@H](NC(=O)[C@H](Cc5ccc(O)cc5)NC(=O)[C@@H]5CCCN5C4=O)C(=O)N[C@@H](Cc4ccccc4)C(=O)N[C@@H](C)C(=O)N[C@@H](CC(=O)O)C(=O)N4CCC[C@H]4C(=O)N[C@@H](Cc4ccc(O)cc4)C(=O)N[C@@H](CCCC)C(=O)N[C@H](C(=O)N[C@@H](C)C(N)=O)CSCCC6=O)nn3)CCOCCC(=O)NCCOCCOCCOCCOCCOCCOCCOCCOCCOCCOCCn3cc(CCC(=O)N[C@H]4CSCCC(=O)N5CN6CN(C5)C(=O)CCSC[C@H](NC(=O)[C@@H](CC(=O)O)NC(=O)[C@H](Cc5cccc7ccccc57)NC(=O)[C@@H]5CCCN5C4=O)C(=O)N[C@@H](CCSC)C(=O)N[C@@H](CCCCNC(=N)N)C(=O)N[C@@H](CC(=O)O)C(=O)N[C@@H](Cc4c[nH]c5ccccc45)C(=O)N[C@@H](CO)C(=O)N[C@@H]([C@@H](C)O)C(=O)N4CCC[C@H]4C(=O)N4C[C@H](O)C[C@H]4C(=O)N[C@@H](Cc4c[nH]c5ccccc45)C(=O)N[C@H](C(N)=O)CSCCC6=O)nn3)nn1)C(=O)N1CCC[C@H]1C(=O)N[C@@H](Cc1ccc(O)cc1)C(=O)N2 | rat | plasma | intravenous | 2 mg/kg | clearance | 12 mL/min/kg |
